Here are results for three compounds from ChEMBL document CHEMBL4376899, “Structure-Based Stabilization of Non-native Protein-Protein Interactions of Coronavirus Nucleocapsid Proteins in Antiviral Drug Design” (J Med Chem, 2020).

One may read the CC50 as the concentration that lowers cell viability or growth by half. One may read the EC50 as the concentration needed to bring the measured effect to its halfway point. The Tm is the temperature at the midpoint of the melting transition.

Data set [1] deals with Middle East respiratory syndrome-related coronavirus. Briefly: Binding affinity to N-terminal domain of MERS-CoV nucleocapsid protein assessed as interaction with W43 pocket at 10 uM incubated for 1 hr by fluorescence spectral analysis. The gist of the method: (§1)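 1 μM N protein was incubated with 10 μM compound or buffer at 4 °C for 1 h in 50 mM Tris-HCl (pH 8.3), 150 mM NaCl. Tryptophan fluorescence was excited at 280 nm and emission scanned over 300–400 nm.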

Data set [2] can be described thus: Cytotoxicity in African green monkey Vero E6 cells incubated for 48 hrs by neutral red uptake assay. It is filed as cell-based, Vero C1008. The following applies: chlorocebus sabaeus.
The subject of data set [3] is Middle East respiratory syndrome-related coronavirus. Briefly: Antiviral activity against MERS-CoV infected in African green monkey Vero E6 cells incubated for 48 hrs by neutral red uptake assay. It is filed as functional, organism-based. As to conditions: Vero C1008, 48 h.
Data set [4] has as its system Vero C1008. Briefly: Antiviral activity against HCoV EMC/2012 infected in African green monkey Vero E6 cells assessed as reduction in viral replication at 100 uM incubated for 48 hrs by RT-qPCR analysis. It is filed as functional. As to conditions: Human betacoronavirus 2c EMC/2012. In general terms: In qPCR the cycle at which signal appears reflects the starting amount.

Data set [5] relates to Vero C1008. Briefly: Antiviral activity against HCoV EMC/2012 infected in African green monkey Vero E6 cells assessed as reduction in viral titer at 50 uM incubated for 48 hrs by crystal violet staining based viral plaque assay. It is filed as functional. As to conditions: Human betacoronavirus 2c EMC/2012.
Data set [6] in a line: Antiviral activity against HCoV EMC/2012 infected in African green monkey Vero E6 cells assessed as reduction in viral replication at 50 uM incubated for 48 hrs by RT-qPCR analysis. It is filed as functional, Human betacoronavirus 2c EMC/2012, Vero C1008. Also noted: scale not given: the % may be the effect or the level left.
Data set [7] concerns Vero C1008. Briefly: Antiviral activity against HCoV EMC/2012 infected in African green monkey Vero E6 cells assessed as reduction in viral titer at 100 uM incubated for 48 hrs by crystal violet staining based viral plaque assay. As to conditions: Human betacoronavirus 2c EMC/2012. It is filed as functional.
Data set [8] relates to Middle East respiratory syndrome-related coronavirus. Briefly: Binding affinity to N-terminal domain of MERS-CoV nucleocapsid protein assessed as maximum dimension at 440 uM by SAXS analysis (reference value: 207 angstrom).
The test system is the same in data set [9]. The data set is described as follows: Binding affinity to N-terminal domain of MERS-CoV nucleocapsid protein assessed as radius of gyration at 440 uM by SAXS analysis (reference value: 58 angstrom).
Data set [10] shares this test system. Briefly: Binding affinity to N-terminal domain of MERS-CoV nucleocapsid protein assessed as induction of blue shift in fluorescence spectrum at 10 uM incubated for 1 hr by fluorescence spectral analysis. In a few lines: as §1
Data set [11] relates to Vero C1008. The data set is described as follows: Inhibition of nucleocapsid protein expression in HCoV EMC/2012 infected in African green monkey Vero E6 cells at 100 uM by immunofluorescence microscopy. It is filed as functional. The following applies: Human betacoronavirus 2c EMC/2012.
For data set [12], the system named is Vero C1008. Briefly: Induction of intracellular nucleocapsid protein aggregation in HCoV EMC/2012 infected in African green monkey Vero E6 cells at 50 uM by immunofluorescence microscopy. As to conditions: Human betacoronavirus 2c EMC/2012. It is filed as cell-based.
Data set [13] concerns Middle East respiratory syndrome-related coronavirus. The data set is described as follows: Binding affinity to N-terminal domain of MERS-CoV nucleocapsid protein assessed as denaturation melting temperature at 10 uM incubated for 1 hr by fluorescent thermal stability assay (reference value: 42 degC).
The nature of data set [14]: Therapeutic index, ratio of CC50 for cytotoxicity in African green monkey VeroE6 cells incubated for 48 hrs by neutral red uptake assay to EC50 for antiviral activity against MERS-CoV infected in African green monkey Vero E6 cells incubated for 48 hrs by neutral red uptake assay. It is filed as toxicity, cell-based, Vero C1008. As to conditions: read-out: Ratio CC50/EC50.

Calls of active or inactive are those of the source. No cut-off for these calls is given here. A value given as a limit tells only on which side of the number the result lay.

`O=C(OCc1ccccc1)N1c2ccccc2CC1CO` (stereo not given): the result in data set [1] was Active. The CC50 at 48 h in data set [2] came out at 460 µM. The EC50 in [3] is above 100 µM.
In the case of `CN(C)Cc1c[nH]c2ccc(OCc3ccccc3)cc12`, the result (in the data set on Vero C1008 [4]; in the data set on Vero C1008 [5]; in data set [1]; in the data set on Vero C1008 [7]; in data set [10]; in the data set on Vero C1008 [12]) was Active. For the same compound, the Activity in [6] was 40%; in data set [8], 230 Angstrom; in data set [9] it was 65 Angstrom. This compound also returned a CC50 at 48 h in data set [2] of 805 µM. In addition, in data set [3], the 50% effective concentration (EC50) is 32.1 µM. In addition, the inhibition entry in the data set on Vero C1008 [11] is “Active”. The Tm in data set [13] was found to be 45 °C. In addition, the selectivity ratio at 48 h in [14] amounted to 25.1.
As for `CCc1cccc2c3c([nH]c12)C(CC)(CC(=O)O)OCC3` (stereo not given) [ETODOLAC], the result in data set [1] was Active. In data set [2], this compound came in with a CC50 at 48 h of 570 µM. The same compound returned an EC50 in [3] above 100 µM.
